Measured values published in ChEMBL document CHEMBL5303300, “EUbOPEN Chemogenomics Library - Multiplex” (2023).
Values joined by “and” are separate entries in the source; they are usually repeats but may differ in a detail not shown here. Equal values may be shown once.

Key:
Format in all cases: toxicity, cell-based
[1] = tested on: Fibroblast; assay: Multiplex assay against human fibroblast; conditions: number of replicates 2
Summary of the method: (§1)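 Cells stained live at seeding with Hoechst33342, BioTracker Green Microtubule Cytoskeleton Dye, MitoTracker Red and Annexin V Alexa Fluor 680 were imaged on a CQ1 microscope at 37°C and 5% CO2 after compound addition. Their classification by CellPathfinder machine-learning gating ran from Hoechst high-intensity objects versus normal cells, to healthy, pyknosed or fragmented nuclei among normal cells, to mitotic or apoptotic among pyknosed cells. Tubulin, mitochondrial-mass and membrane-permeability phenotypes are per cents of healthy-nucleus cells.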

[2] = tested on: HEK-293T; assay: Multiplex assay against HEK293T; conditions: human, number of replicates 2; summary of the method: as §1
[3] = tested on: U2OS; assay: Multiplex assay against U2OS; conditions: human, number of replicates 2; summary of the method: as §1
[4] = 12 h, 1 µM, compound concentration 1 uM
[5] = 12 h, 10 µM, compound concentration 10 uM
[6] = 24 h, 1 µM, compound concentration 1 uM
[7] = 24 h, 10 µM, compound concentration 10 uM
[8] = 48 h, 1 µM, compound concentration 1 uM
[9] = 48 h, 10 µM, compound concentration 10 uM

O=C(Nc1ccc(Cl)c(-c2ccccn2)c1)c1cccc(COc2ccc(Br)cc2CNCCO)c1.O=CO
Population Apoptotic (%) [1, 4]: 41% and 58% | Population Fragmented Nuclei (%) [1, 4]: 4% and 14% | Population Healthy Nuclei (%) [1, 4]: 72% and 56% | Population Hoechst High Intensity Objects (%) [1, 4]: 0% and 1% | Population Membrane Permeable-Phenotype (%) [1, 4]: 10% and 13% | Population Mitochondria Different-Phenotype (%) [1, 4]: 1% and 6% | Population Mitotic Cells (%) [1, 4]: 58% and 41% | Population Normal (%) [1, 4]: 100% and 98% | Population Pyknosed Nuclei (%) [1, 4]: 23% and 28% | Population Tubulin-Different-Phenotype (%) [1, 4]: 71% and 68% | Total Cell Count [1, 4]: 208 and 161 | Population Apoptotic (%) [1, 5]: 46% and 42% | Population Fragmented Nuclei (%) [1, 5]: 15% and 17% | Population Healthy Nuclei (%) [1, 5]: 58% | Population Hoechst High Intensity Objects (%) [1, 5]: 0% | Population Membrane Permeable-Phenotype (%) [1, 5]: 21% and 16% | Population Mitochondria Different-Phenotype (%) [1, 5]: 6% and 14% | Population Mitotic Cells (%) [1, 5]: 53% and 57% | Population Normal (%) [1, 5]: 100% and 99% | Population Pyknosed Nuclei (%) [1, 5]: 25% and 24% | Population Tubulin-Different-Phenotype (%) [1, 5]: 83% and 85% | Total Cell Count [1, 5]: 318 and 361 | Population Apoptotic (%) [1, 6]: 55% and 63% | Population Fragmented Nuclei (%) [1, 6]: 9% and 11% | Population Healthy Nuclei (%) [1, 6]: 69% and 58% | Population Hoechst High Intensity Objects (%) [1, 6]: 0% | Population Membrane Permeable-Phenotype (%) [1, 6]: 6% and 5% | Population Mitochondria Different-Phenotype (%) [1, 6]: 5% and 8% | Population Mitotic Cells (%) [1, 6]: 44% and 36% | Population Normal (%) [1, 6]: 99% and 100% | Population Pyknosed Nuclei (%) [1, 6]: 21% and 30% | Population Tubulin-Different-Phenotype (%) [1, 6]: 59% and 61% | Total Cell Count [1, 6]: 224 and 146 | Population Apoptotic (%) [1, 7]: 76% and 81% | Population Fragmented Nuclei (%) [1, 7]: 10% and 6% | Population Healthy Nuclei (%) [1, 7]: 40% and 46% | Population Hoechst High Intensity Objects (%) [1, 7]: 0% and 1% | Population Mitochondria Different-Phenotype (%) [1, 7]: 40% and 50% | Population Mitotic Cells (%) [1, 7]: 23% and 18% | Population Normal (%) [1, 7]: 99% and 98% | Population Pyknosed Nuclei (%) [1, 7]: 49% and 47% | Population Tubulin-Different-Phenotype (%) [1, 7]: 82% | Total Cell Count [1, 7]: 238 and 280 | Population Apoptotic (%) [1, 8]: 61% and 78% | Population Fragmented Nuclei (%) [1, 8]: 9% and 12% | Population Healthy Nuclei (%) [1, 8]: 72% and 64% | Population Hoechst High Intensity Objects (%) [1, 8]: 1% | Population Membrane Permeable-Phenotype (%) [1, 8]: 4% and 5% | Population Mitochondria Different-Phenotype (%) [1, 8]: 3% and 8% | Population Mitotic Cells (%) [1, 8]: 38% and 21% | Population Normal (%) [1, 8]: 98% | Population Pyknosed Nuclei (%) [1, 8]: 18% and 22% | Population Tubulin-Different-Phenotype (%) [1, 8]: 54% and 42% | Total Cell Count [1, 8]: 215 and 165 | Population Apoptotic (%) [1, 9]: 95% | Population Fragmented Nuclei (%) [1, 9]: 9% and 8% | Population Healthy Nuclei (%) [1, 9]: 12% and 13% | Population Hoechst High Intensity Objects (%) [1, 9]: 0% | Population Membrane Permeable-Phenotype (%) [1, 9]: 38% and 27% | Population Mitochondria Different-Phenotype (%) [1, 9]: 23% and 41% | Population Mitotic Cells (%) [1, 9]: 4% | Population Normal (%) [1, 9]: 99% | Population Pyknosed Nuclei (%) [1, 9]: 78% and 77% | Population Tubulin-Different-Phenotype (%) [1, 9]: 66% and 75% | Total Cell Count [1, 9]: 174 and 211 | Population Apoptotic (%) [2, 4]: 56% and 52% | Population Fragmented Nuclei (%) [2, 4]: 4% and 3% | Population Healthy Nuclei (%) [2, 4]: 76% and 80% | Population Hoechst High Intensity Objects (%) [2, 4]: 8% and 10% | Population Membrane Permeable-Phenotype (%) [2, 4]: 6% and 5% | Population Mitochondria Different-Phenotype (%) [2, 4]: 37% and 35% | Population Mitotic Cells (%) [2, 4]: 43% and 47% | Population Normal (%) [2, 4]: 91% and 89% | Population Pyknosed Nuclei (%) [2, 4]: 18% and 15% | Population Tubulin-Different-Phenotype (%) [2, 4]: 92% and 94% | Total Cell Count [2, 4]: 417 and 613 | Population Apoptotic (%) [2, 5]: 85% and 73% | Population Fragmented Nuclei (%) [2, 5]: 0% and 7% | Population Healthy Nuclei (%) [2, 5]: 79% and 71% | Population Hoechst High Intensity Objects (%) [2, 5]: 11% and 13% | Population Membrane Permeable-Phenotype (%) [2, 5]: 1% | Population Mitochondria Different-Phenotype (%) [2, 5]: 91% and 83% | Population Mitotic Cells (%) [2, 5]: 14% and 26% | Population Normal (%) [2, 5]: 88% and 86% | Population Pyknosed Nuclei (%) [2, 5]: 19% and 21% | Population Tubulin-Different-Phenotype (%) [2, 5]: 81% and 95% | Total Cell Count [2, 5]: 238 and 269 | Population Apoptotic (%) [2, 6]: 48% and 54% | Population Fragmented Nuclei (%) [2, 6]: 4% and 6% | Population Healthy Nuclei (%) [2, 6]: 85% and 82% | Population Hoechst High Intensity Objects (%) [2, 6]: 6% and 10% | Population Membrane Permeable-Phenotype (%) [2, 6]: 6% | Population Mitochondria Different-Phenotype (%) [2, 6]: 29% and 19% | Population Mitotic Cells (%) [2, 6]: 51% and 45% | Population Normal (%) [2, 6]: 93% and 89% | Population Pyknosed Nuclei (%) [2, 6]: 9% and 11% | Population Tubulin-Different-Phenotype (%) [2, 6]: 88% and 86% | Total Cell Count [2, 6]: 566 and 806 | Population Apoptotic (%) [2, 7]: 82% and 80% | Population Fragmented Nuclei (%) [2, 7]: 4% | Population Healthy Nuclei (%) [2, 7]: 75% and 72% | Population Hoechst High Intensity Objects (%) [2, 7]: 16% and 15% | Population Membrane Permeable-Phenotype (%) [2, 7]: 1% and 2% | Population Mitochondria Different-Phenotype (%) [2, 7]: 95% and 89% | Population Mitotic Cells (%) [2, 7]: 17% and 19% | Population Normal (%) [2, 7]: 83% and 84% | Population Pyknosed Nuclei (%) [2, 7]: 19% and 23% | Population Tubulin-Different-Phenotype (%) [2, 7]: 74% and 91% | Total Cell Count [2, 7]: 248 and 263 | Population Apoptotic (%) [2, 8]: 48% and 34% | Population Fragmented Nuclei (%) [2, 8]: 7% and 9% | Population Healthy Nuclei (%) [2, 8]: 87% and 85% | Population Hoechst High Intensity Objects (%) [2, 8]: 8% and 10% | Population Membrane Permeable-Phenotype (%) [2, 8]: 9% and 8% | Population Mitochondria Different-Phenotype (%) [2, 8]: 8% and 5% | Population Mitotic Cells (%) [2, 8]: 51% and 65% | Population Normal (%) [2, 8]: 91% and 89% | Population Pyknosed Nuclei (%) [2, 8]: 4% | Population Tubulin-Different-Phenotype (%) [2, 8]: 61% and 66% | Total Cell Count [2, 8]: 894 and 1474 | Population Apoptotic (%) [2, 9]: 79% and 78% | Population Fragmented Nuclei (%) [2, 9]: 3% and 1% | Population Healthy Nuclei (%) [2, 9]: 71% and 68% | Population Hoechst High Intensity Objects (%) [2, 9]: 19% and 12% | Population Membrane Permeable-Phenotype (%) [2, 9]: 4% and 1% | Population Mitochondria Different-Phenotype (%) [2, 9]: 82% and 86% | Population Mitotic Cells (%) [2, 9]: 20% and 21% | Population Normal (%) [2, 9]: 80% and 87% | Population Pyknosed Nuclei (%) [2, 9]: 24% and 29% | Population Tubulin-Different-Phenotype (%) [2, 9]: 84% and 89% | Total Cell Count [2, 9]: 339 and 305 | Population Apoptotic (%) [3, 4]: 71% and 88% | Population Fragmented Nuclei (%) [3, 4]: 11% and 3% | Population Healthy Nuclei (%) [3, 4]: 62% and 75% | Population Hoechst High Intensity Objects (%) [3, 4]: 0% | Population Membrane Permeable-Phenotype (%) [3, 4]: 47% and 48% | Population Mitochondria Different-Phenotype (%) [3, 4]: 23% and 66% | Population Mitotic Cells (%) [3, 4]: 28% and 11% | Population Normal (%) [3, 4]: 100% | Population Pyknosed Nuclei (%) [3, 4]: 25% and 20% | Population Tubulin-Different-Phenotype (%) [3, 4]: 82% and 87% | Population Apoptotic (%) [3, 5]: 75% and 64% | Population Healthy Nuclei (%) [3, 5]: 44% and 72% | Population Hoechst High Intensity Objects (%) [3, 5]: 0% | Population Membrane Permeable-Phenotype (%) [3, 5]: 62% and 32% | Population Mitochondria Different-Phenotype (%) [3, 5]: 62% and 57% | Population Mitotic Cells (%) [3, 5]: 25% and 36% | Population Normal (%) [3, 5]: 100% | Population Pyknosed Nuclei (%) [3, 5]: 11% and 16% | Population Tubulin-Different-Phenotype (%) [3, 5]: 100% and 93% | Population Apoptotic (%) [3, 6]: 69% and 82% | Population Healthy Nuclei (%) [3, 6]: 48% and 76% | Population Hoechst High Intensity Objects (%) [3, 6]: 0% | Population Membrane Permeable-Phenotype (%) [3, 6]: 31% and 45% | Population Mitochondria Different-Phenotype (%) [3, 6]: 57% and 69% | Population Mitotic Cells (%) [3, 6]: 30% and 17% | Population Normal (%) [3, 6]: 100% and 99% | Population Pyknosed Nuclei (%) [3, 6]: 33% and 20% | Population Tubulin-Different-Phenotype (%) [3, 6]: 100% and 84% | Population Apoptotic (%) [3, 7]: 100% and 71% | Population Healthy Nuclei (%) [3, 7]: 51% and 63% | Population Hoechst High Intensity Objects (%) [3, 7]: 0% | Population Membrane Permeable-Phenotype (%) [3, 7]: 82% and 75% | Population Mitochondria Different-Phenotype (%) [3, 7]: 82% and 72% | Population Normal (%) [3, 7]: 100% | Population Pyknosed Nuclei (%) [3, 7]: 15% and 28% | Population Tubulin-Different-Phenotype (%) [3, 7]: 100% and 98% | Population Apoptotic (%) [3, 8]: 69% and 89% | Population Healthy Nuclei (%) [3, 8]: 52% and 66% | Population Hoechst High Intensity Objects (%) [3, 8]: 2% and 0% | Population Membrane Permeable-Phenotype (%) [3, 8]: 40% and 46% | Population Mitochondria Different-Phenotype (%) [3, 8]: 52% and 59% | Population Mitotic Cells (%) [3, 8]: 30% and 10% | Population Normal (%) [3, 8]: 97% and 100% | Population Pyknosed Nuclei (%) [3, 8]: 27% and 30% | Population Tubulin-Different-Phenotype (%) [3, 8]: 92% and 65% | Population Apoptotic (%) [3, 9]: 94% and 90% | Population Healthy Nuclei (%) [3, 9]: 15% and 28% | Population Hoechst High Intensity Objects (%) [3, 9]: 2% and 1% | Population Membrane Permeable-Phenotype (%) [3, 9]: 100% and 80% | Population Mitochondria Different-Phenotype (%) [3, 9]: 66% and 72% | Population Mitotic Cells (%) [3, 9]: 5% and 9% | Population Normal (%) [3, 9]: 97% and 98% | Population Pyknosed Nuclei (%) [3, 9]: 44% and 62% | Population Tubulin-Different-Phenotype (%) [3, 9]: 100% and 97%
